Results taken from ChEMBL document CHEMBL1131326, “Design, synthesis, and antiviral evaluations of 1-(substituted benzyl)-2-substituted-5,6-dichlorobenzimidazoles as nonnucleoside analogues of 2,5,6-trichloro-1-(beta-D-ribofuranosyl)benzimidazole” (J Med Chem, 1998).

Legend:
KB = experiment: Inhibition of KB cell growth determined by quadruplicate assays; type: functional, cell-based; conditions: Homo sapiens
How it was run: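 KB cells seeded at 3000-5000/well, overnight at 37 °C, then compound in quadruplicate at six to eight concentrations for 48 h (about two doublings) in CO₂. Cells fixed in 95% ethanol, stained with 0.1% crystal violet, dye eluted with acidified ethanol and read at 570 nm; IC50 by regression vs log concentration.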

Human betaherpesvirus 5 [1] = experiment: Compound was tested for antiviral activity against human cytomegalovirus (HCMV) by plaque reduction assay; type: functional, organism-based
How it was run: (§1)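 HFF monolayers infected with about 100 pfu/cm² of HCMV Towne (isolate Po); after adsorption, compound in growth medium added to duplicate wells at four to eight concentrations.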

HFF = experiment: Visual cytotoxicity scored on HFF cells at a time of HCMV plaque enumeration; type: functional, cell-based; conditions: Homo sapiens
How it was run: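 Cytotoxicity in stationary HFF cells scored by microscopic inspection of cells not affected by virus, at time of HCMV plaque enumeration, in the plaque-assay plates.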

Human alphaherpesvirus 1 = experiment: Antiviral activity against herpes simplex virus type-1 (HSV-1); type: functional, organism-based
How it was run: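 BSC-1 cells (10 000/well, MEM(E) + 10% calf serum) incubated overnight, then given drug in quadruplicate plus HSV-1 KOS at 100 pfu/well; 3 days at 37 °C. ELISA with HRP-conjugated rabbit anti-HSV-1 antibody, TMB substrate, stopped with H₂SO₄, absorbance at 450 and 570 nm; IC50 by regression of % absorbance reduction vs log concentration.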

[2] = (§2) Compound was tested for antiviral activity against matched pairs of HIV-1 resistant to AZT; type: functional, Human immunodeficiency virus 1
How it was run: (§3)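 Matched clinical pairs of AZT-sensitive and AZT-resistant HIV-1 (C-691/G762 or H-112/G910, depending on compound series) were tested by syncytial plaque assay in duplicate sets on poly-L-lysine-adherent CEM-SS cells. Syncytial plaques were counted at 30-fold magnification 7 days postinfection. IC50 came from regression of percent inhibition versus log concentration, averaged over duplicate experiments.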

[3] = tested on: Human immunodeficiency virus 1; experiment: Activity against HIV-1 by syncytial plaque assay performed in duplicate using CEM-SS cells; type: functional, organism-based; conditions: Human immunodeficiency virus 1, CEM-SS
How it was run: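 Syncytial plaque assay: poly-L-lysine-adherent CEM-SS cells infected with HIV-1 strain IIIB with or without compound at selected concentrations; syncytial plaques counted at 30-fold magnification 7 days postinfection; duplicate. IC50 from linear regression of percent inhibition against log concentration.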

Human betaherpesvirus 5 [4] = experiment: Antiviral activity against human cytomegalovirus (HCMV) by plaque reduction assay; type: functional, organism-based; how it was run: as §1
[5] = tested on: Human immunodeficiency virus 2; experiment: Compound was tested for antiviral activity against HIV-2; type: functional, organism-based
[6] = Compound was tested for antiviral activity against HIV resistant to TIBO A-17; type: functional, Human immunodeficiency virus 1
How it was run: (§4)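 Syncytial plaque assay in duplicate sets on CEM-SS cells made adherent with poly-L-lysine. Virus was the A17 HIV-1 variant, resistant to nonnucleoside RT inhibitors including TIBO, or HIV-2, both from the AIDS Research and Reference Program. Infection was in the presence or absence of compound; syncytial plaques were counted at 30-fold magnification 7 days postinfection. IC50 came from linear regression of percent inhibition against log concentration.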

[7] = (§5) Compound was tested for antiviral activity against matched pairs of HIV-1 sensitive to AZT; type: functional, Human immunodeficiency virus 1
CEM-SS [8] = experiment: Cytotoxicity against CEM-SS cells in terms of incorporation of [3H]dThd; type: functional, cell-based; conditions: Homo sapiens
How it was run: (§6)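 DNA synthesis in CEM-SS cells measured as uptake of [³H]dThd into total acid-precipitable material; results averaged from duplicate experiments.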

[9] = (§7) Compound was tested for antiviral activity against HIV-1 resistant to TIBO A-17; type: functional, Human immunodeficiency virus 1; how it was run: as §4
CEM-SS [10] = experiment: Compound was tested for activity against HIV-1 by syncytial plaque assay performed in duplicate using CEM-SS cells; type: functional, cell-based; conditions: Homo sapiens
How it was run: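 CEM-SS cells made adherent with poly-L-lysine, infected with HIV-1 strain IIIB with or without selected compound concentrations; duplicate sets. Syncytial plaques counted at 30-fold magnification 7 days post-infection. Percent inhibition regressed linearly against log concentration to give IC50; zidovudine positive control in all assays. Values averaged over duplicate or triplicate experiments.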

[11] = tested on: Human immunodeficiency virus 1; experiment: as §7; type: functional, organism-based; how it was run: as §4
[12] = tested on: Human immunodeficiency virus 2; experiment: Compound was tested for antiviral activity against HIV-2
[13] = tested on: Human immunodeficiency virus 1; experiment: as §2; type: functional, organism-based; how it was run: as §3
[14] = tested on: Human immunodeficiency virus 1; experiment: as §5; type: functional, organism-based; how it was run: as §3
[15] = tested on: Human immunodeficiency virus 1; experiment: Compound was tested for antiviral activity against HIV-1 resistant to AZT; type: functional, organism-based; how it was run: as §3
[16] = tested on: Human immunodeficiency virus 1; experiment: Compound was tested for antiviral activity against HIV-1 sensitive to AZT; type: functional, organism-based; how it was run: as §3
CEM-SS [17] = experiment: Compounds were tested for cytotoxicity against CEM-SS cells in terms of incorporation of [3H]dThd; type: functional, cell-based; conditions: Homo sapiens; how it was run: as §6

Row | IC50 (Human betaherpesvirus 5 [1]) [µM] | SMILES | IC50 (KB) [µM] | IC50 (HFF) [µM] | IC50 (Human alphaherpesvirus 1) [µM] | IC50 [2] [µM] | IC50 [3] [µM] | IC50 (Human betaherpesvirus 5 [4]) [µM] | IC50 [5] [µM] | IC50 [6] [µM] | IC50 [7] [µM] | IC50 (CEM-SS [8]) [µM] | IC50 [9] [µM] | IC50 (CEM-SS [10]) [µM] | IC50 [11] [µM] | IC50 [12] [µM] | IC50 [13] [µM] | IC50 [14] [µM] | IC50 [15] [µM] | IC50 [16] [µM] | IC50 (CEM-SS [17]) [µM]
1 | 18 | Clc1cc2nc(NC3CC3)n(Cc3ccccc3)c2cc1Cl | 60 | 33 | > 100 | – | – | – | – | – | – | – | – | – | – | – | – | – | – | – | –
2 | – | O=[N+]([O-])c1ccc(Cn2c(Br)nc3cc(Cl)c(Cl)cc32)cc1 | 40 | > 100 | – | 6.9 | 14 | > 100 | 66 | 11 | 11 | > 100 | – | – | – | – | – | – | – | – | –
3 | – | Clc1ccc(Cn2c(Cl)nc3cc(Cl)c(Cl)cc32)cc1 | > 100 | > 100 | > 100 | 255 | – | > 100 | > 30 | – | 30 | > 100 | 19 | 9.1 | – | – | – | – | – | – | –
4 | – | Fc1ccc(Cn2c(Cl)nc3cc(Cl)c(Cl)cc32)cc1 | > 100 | > 100 | > 100 | – | 37 | > 100 | – | – | – | > 100 | – | – | 19 | > 30 | – | – | – | – | –
5 | – | O=[N+]([O-])c1cccc(Cn2c(Br)nc3cc(Cl)c(Cl)cc32)c1 | 150 | > 100 | – | – | 5.3 | > 100 | 28 | – | – | > 100 | – | – | 1 | – | 11 | 8.7 | – | – | –
6 | – | Cc1cccc(Cn2c(Cl)nc3cc(Cl)c(Cl)cc32)c1 | > 100 | > 100 | > 100 | 13 | 14 | > 100 | > 30 | – | 37 | > 100 | 16 | – | – | – | – | – | – | – | –
7 | – | Cc1cccc(Cn2c(Br)nc3cc(Cl)c(Cl)cc32)c1 | – | > 100 | – | – | 3.5 | > 100 | 143 | – | – | > 100 | – | – | 17 | – | – | – | 9 | 8.7 | –
8 | – | Cc1cn([C@H]2C[C@H](N=[N+]=[N-])[C@@H](CO)O2)c(=O)[nH]c1=O [ZIDOVUDINE] | – | – | – | – | – | – | – | – | – | – | – | 0.0026 | – | – | – | – | – | – | 1.9
